Experiments:
[1] = Stability in human whole blood at 2 uCi; format: ADME, tissue-based; settings: read-out: Stability
How it was run: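 Radioligand (2 μCi) was added to human whole blood (2.0 mL) at 23 °C and sampled at 10-90 min. Each sample was mixed with acetonitrile spiked with carrier and with KF (0.5 M), counted and centrifuged at 10 000 g for 1 min. The supernatant was analyzed by radio-HPLC.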

[2] = system: Blood; experiment: Biodistribution in rhesus monkey blood at 4 mCi, iv after180 mins; format: ADME, organism-based, Macaca mulatta; settings: in vivo, 3 h
How it was run: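 Anesthetized rhesus monkey given [18F] radioligand i.v. Heparinized blood drawn at 1 min intervals to 5 min, then at 10, 25, 40, 60, 90, 120 and 180 min, and kept on ice. Centrifuged 1800 g for 1.5 min. Plasma and cells γ-counted to give the partition of radioactivity into the cellular fraction.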

[3] = system: Hippocampus; experiment: Drug uptake in rhesus monkey hippocampus at 4 mCi, iv after 60 to 120 mins; format: ADME, organism-based, Macaca mulatta; settings: in vivo
How it was run: (§1)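 Anesthetized rhesus monkey (~10 kg; ketamine, propofol, isoflurane) given [18F] radioligand 4.0 mCi i.v. Imaged on HRRT with attenuation and scatter correction. Regional time–activity curves from MRI-coregistered regions of interest, expressed as %SUV (normalized for injected activity and body weight). Hippocampal uptake averaged over 60–120 min.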

[4] = Stability in phosphate buffered saline at pH 7.4 after 71 mins; format: physicochemical; settings: buffer, pH 7.4, 71 min
How it was run: (§2)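 The radioligand was dissolved in water, sampled at 34, 48 and 159 min, and analyzed at once by reverse-phase radio-HPLC (Novapak C-18, MeOH–H2O–Et3N 70:30:0.1, 2.0 mL/min). A second solution in 0.9% saline containing 0.15 mM phosphoric acid was sampled at 54 and 71 min and analyzed the same way.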

[5] = Stability in human brain at 50 uCi in 37 degC after 3 hrs; format: ADME, tissue-based
How it was run: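 Human brain tissue (1.76 g) was homogenized in ice-cold saline (3 mL), then mixed with about 50 μCi radioligand in ethanol–water 1:1. The mixture was incubated at 37 °C and sampled at 5-180 min. Samples were taken into carrier-spiked acetonitrile plus 0.5 M KF, counted and centrifuged at 10 000 g. Supernatants went to HPLC, and pellets were counted to give recovery.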

[6] = Stability in aqueous solution after 159 mins; format: physicochemical; settings: buffer, 2.65 h; how it was run: as §2
[7] = system: Brain; experiment: Drug uptake in rhesus monkey brain at 4 mCi, iv; format: ADME, organism-based, Macaca mulatta; settings: in vivo; how it was run: as §1
[8] = system: Hippocampus; experiment: Drug uptake in rhesus monkey hippocampus at 4 mCi, iv in presence of 6-methyl-2-(phenylethynyl)-pyridine after 60 to 120 mins; format: ADME, organism-based, Macaca mulatta; settings: in vivo
How it was run: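 Same rhesus monkey on a separate day, given blocker 5 mg/kg i.v. in saline with 10% ethanol 15 min before [18F] radioligand (3.8 mCi i.v.). HRRT PET. Regional uptake expressed as %SUV from MRI-coregistered regions of interest, averaged over 60–120 min.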

[9] = system: Striatum; experiment: Drug uptake in rhesus monkey striatum at 4 mCi, iv after 60 to 120 mins; format: ADME, organism-based, Macaca mulatta; settings: in vivo
How it was run: (§3)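 Rhesus monkey (~10 kg) anesthetized with ketamine (10 mg/kg, i.m.) and propofol (5 mg/kg, i.v.), then isoflurane 1.0-4.0% in oxygen; body temperature 37-37.5 °C. Radioligand given i.v. and imaged on HRRT PET with attenuation and scatter correction. For blockade, MPEP/MTEP (5 mg/kg, i.v., in saline with 10% ethanol) given 15 min before tracer in the same monkey. Striatal ROI expressed as %SUV (normalized to injected activity and body weight) over 60-120 min.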

[10] = Stability in rhesus monkey brain at 100 uCi in 37 degC after 90 mins; format: ADME, tissue-based, Macaca mulatta
How it was run: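 Monkey brain tissue (3.34 g, stored at -70 °C for 1 year) was homogenized on ice with about 100 μCi radioligand, incubated at 37 °C and sampled at 5-90 min. Samples were taken into acetonitrile spiked with carrier plus 0.5 M KF, counted and centrifuged at 10 000 g for 1 min. Supernatants went to HPLC, and pellets were counted to give recovery.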

[11] = system: Plasma; experiment: Stability in rhesus monkey plasma at 5 uCi after 168 mins; format: ADME, cell-free, Macaca mulatta; settings: 2.8 h
How it was run: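 Plasma was obtained by spinning whole monkey blood at 1800 g for 5 min. Plasma (1.0 mL) was incubated with 5 μCi radioligand at room temperature for 168 min, and a sample was analyzed by reverse-phase radio-HPLC.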

[12] = system: Striatum; experiment: Drug uptake in rhesus monkey striatum at 4 mCi, iv in presence of 6-methyl-2-(phenylethynyl)-pyridine after 60 to 120 mins; format: ADME, organism-based, Macaca mulatta; settings: in vivo; how it was run: as §3
[13] = molecular target: Metabotropic glutamate receptor 5 (Rattus norvegicus, UniProt P31424); experiment: Displacement of […] from mGluR5 in rat brain membrane; format: cell membranes
How it was run: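 Competition binding against [³H]MPEPy in rat whole-brain membranes (minus cerebellum and brainstem), homogenized in 50 mM Tris-HCl/saline pH 7.5, pelleted at 39 800 g. Membranes 5 mg/800 µL final. Competitor from 10 mM ethanol stock, final 0.01 nM to 1 mM. Incubated 1 h at 22 °C, filtered on PEI-soaked GF/B, washed with cold saline, scintillation counted. Three determinations.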

[14] = molecular target: 5-hydroxytryptamine receptor 2A (Homo sapiens, UniProt P28223); experiment: Displacement of [3H]ketanserin from 5HT2A receptor
[15] = molecular target: Histamine H4 receptor (Homo sapiens, UniProt Q9H3N8); experiment: Binding affinity to histamine H4 receptor
[16] = molecular target: Metabotropic glutamate receptor 1 (Homo sapiens, UniProt Q13255); experiment: Binding affinity at mGluR1
[17] = molecular target: Beta-2 adrenergic receptor (Homo sapiens, UniProt P07550); experiment: Displacement of [125I]pindolol from adrenergic beta-2 receptor
[18] = molecular target: Kappa-type opioid receptor (Homo sapiens, UniProt P41145); experiment: Displacement of [3H]bremazocine from kappa opioid receptor
[19] = molecular target: 5-hydroxytryptamine receptor 5A (Homo sapiens, UniProt P47898); experiment: Displacement of [3H]LSD from 5HT5A receptor
[20] = molecular target: D(2) dopamine receptor (Homo sapiens, UniProt P14416); experiment: Displacement of [3H]N-methylspiperone from dopamine D2 receptor
[21] = molecular target: Sodium-dependent dopamine transporter (Homo sapiens, UniProt Q01959); experiment: Displacement of [3H]WIN-35428 from DAT
[22] = molecular target: Muscarinic acetylcholine receptor M2 (Homo sapiens, UniProt P08172); experiment: Displacement of [3H]QNB from muscarinic M2 receptor
[23] = molecular target: Delta-type opioid receptor (Homo sapiens, UniProt P41143); experiment: Displacement of [3H]DADLE from delta opioid receptor
[24] = molecular target: Muscarinic acetylcholine receptor M4 (Homo sapiens, UniProt P08173); experiment: Displacement of [3H]QNB from muscarinic M4 receptor
[25] = molecular target: D(1A) dopamine receptor (Homo sapiens, UniProt P21728); experiment: Displacement of [3H]SCH-23390 from dopamine D1 receptor
[26] = molecular target: 5-hydroxytryptamine receptor 1B (Homo sapiens, UniProt P28222); experiment: Displacement of [3H]GR-125743 from 5HT1B receptor
[27] = molecular target: Histamine H2 receptor (Homo sapiens, UniProt P25021); experiment: Binding affinity to from histamine H2 receptor
[28] = molecular target: Serotonin 3 (5-HT3) receptor; experiment: Displacement of [3H]zacopride from 5HT3 receptor; format: protein-complex assay, Homo sapiens
[29] = molecular target: Metabotropic glutamate receptor 6 (Homo sapiens, UniProt O15303); experiment: Binding affinity at mGluR6
[30] = molecular target: Alpha-2C adrenergic receptor (Homo sapiens, UniProt P18825); experiment: Displacement of [3H][…] from adrenergic alpha-2C receptor
[31] = molecular target: Histamine H1 receptor (Homo sapiens, UniProt P35367); experiment: Binding affinity to histamine H1 receptor
[32] = molecular target: Sodium-dependent noradrenaline transporter (Homo sapiens, UniProt P23975); experiment: Displacement of [3H]nisoxitine from NET
[33] = molecular target: D(1B) dopamine receptor (Homo sapiens, UniProt P21918); experiment: Displacement of radiolabeled SKF-38393 from dopamine D5 receptor
[34] = molecular target: Muscarinic acetylcholine receptor M1 (Homo sapiens, UniProt P11229); experiment: Displacement of [3H]QNB from muscarinic M1 receptor
[35] = molecular target: Alpha-1A adrenergic receptor (Homo sapiens, UniProt P35348); experiment: Displacement of [3H]prazosin from adrenergic alpha-1A receptor
[36] = molecular target: Sodium-dependent serotonin transporter (Homo sapiens, UniProt P31645); experiment: Displacement of [3H]citalopram from SERT
[37] = molecular target: Alpha-2B adrenergic receptor (Homo sapiens, UniProt P18089); experiment: Displacement of [3H][…] from adrenergic alpha-2B receptor
[38] = molecular target: Muscarinic acetylcholine receptor M3 (Homo sapiens, UniProt P20309); experiment: Displacement of [3H]QNB from muscarinic M3 receptor
[39] = molecular target: 5-hydroxytryptamine receptor 2C (Homo sapiens, UniProt P28335); experiment: Displacement of [3H]mesulergine from 5HT2C receptor
[40] = molecular target: Sigma non-opioid intracellular receptor 1 (Homo sapiens, UniProt Q99720); experiment: Binding affinity to sigma1 receptor
[41] = molecular target: 5-hydroxytryptamine receptor 1E (Homo sapiens, UniProt P28566); experiment: Displacement of [3H]5-HT from 5HT1E receptor
[42] = molecular target: D(4) dopamine receptor (Homo sapiens, UniProt P21917); experiment: Displacement of [3H]N-methylspiperone from dopamine D4 receptor
[43] = molecular target: Metabotropic glutamate receptor 4 (Homo sapiens, UniProt Q14833); experiment: Binding affinity at mGluR4
[44] = molecular target: Alpha-1B adrenergic receptor (Homo sapiens, UniProt P35368); experiment: Displacement of [3H]prazosin from adrenergic alpha-1B receptor
[45] = molecular target: 5-hydroxytryptamine receptor 2B (Homo sapiens, UniProt P41595); experiment: Displacement of [3H]LSD from 5HT2B receptor
[46] = molecular target: Metabotropic glutamate receptor 2 (Homo sapiens, UniProt Q14416); experiment: Binding affinity at mGluR2
[47] = molecular target: Mu-type opioid receptor (Homo sapiens, UniProt P35372); experiment: Displacement of [3H]diprenorphine from mu opioid receptor
[48] = molecular target: 5-hydroxytryptamine receptor 6 (Homo sapiens, UniProt P50406); experiment: Displacement of [3H]LSD from 5HT6 receptor
[49] = molecular target: Muscarinic acetylcholine receptor M5 (Homo sapiens, UniProt P08912); experiment: Displacement of [3H]QNB from muscarinic M5 receptor
[50] = molecular target: 5-hydroxytryptamine receptor 1D (Homo sapiens, UniProt P28221); experiment: Displacement of [3H]GR-125743 from 5HT1D receptor
[51] = molecular target: Alpha-2A adrenergic receptor (Homo sapiens, UniProt P08913); experiment: Displacement of [3H][…] from adrenergic alpha2A receptor
[52] = molecular target: D(3) dopamine receptor (Homo sapiens, UniProt P35462); experiment: Displacement of [3H]N-methylspiperone from dopamine D3 receptor
[53] = Displacement of [3H]MK-801 from NMDA receptor; set-up: species or system Homo sapiens
[54] = molecular target: Histamine H3 receptor (Homo sapiens, UniProt Q9Y5N1); experiment: Binding affinity to histamine H3 receptor
[55] = molecular target: 5-hydroxytryptamine receptor 7 (Homo sapiens, UniProt P34969); experiment: Displacement of [3H]LSD from 5HT7 receptor
[56] = molecular target: Beta-1 adrenergic receptor (Homo sapiens, UniProt P08588); experiment: Displacement of [125I]pindolol from adrenergic beta-1 receptor
[57] = molecular target: Metabotropic glutamate receptor 8 (Homo sapiens, UniProt O00222); experiment: Binding affinity at mGluR8
[58] = molecular target: 5-hydroxytryptamine receptor 1A (Homo sapiens, UniProt P08908); experiment: Displacement of [3H]8-OH-DPAT from 5HT1A receptor
[59] = Lipophilicity, log D of the compound; format: physicochemical; settings: octanol/water
How it was run: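 Partition of the [18F]-labeled radioligand between n-octanol and sodium phosphate buffer (0.15 M, pH 7.4) was measured, following a general method described earlier.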

Sequence of Metabotropic glutamate receptor 5 (P31424 whole entry): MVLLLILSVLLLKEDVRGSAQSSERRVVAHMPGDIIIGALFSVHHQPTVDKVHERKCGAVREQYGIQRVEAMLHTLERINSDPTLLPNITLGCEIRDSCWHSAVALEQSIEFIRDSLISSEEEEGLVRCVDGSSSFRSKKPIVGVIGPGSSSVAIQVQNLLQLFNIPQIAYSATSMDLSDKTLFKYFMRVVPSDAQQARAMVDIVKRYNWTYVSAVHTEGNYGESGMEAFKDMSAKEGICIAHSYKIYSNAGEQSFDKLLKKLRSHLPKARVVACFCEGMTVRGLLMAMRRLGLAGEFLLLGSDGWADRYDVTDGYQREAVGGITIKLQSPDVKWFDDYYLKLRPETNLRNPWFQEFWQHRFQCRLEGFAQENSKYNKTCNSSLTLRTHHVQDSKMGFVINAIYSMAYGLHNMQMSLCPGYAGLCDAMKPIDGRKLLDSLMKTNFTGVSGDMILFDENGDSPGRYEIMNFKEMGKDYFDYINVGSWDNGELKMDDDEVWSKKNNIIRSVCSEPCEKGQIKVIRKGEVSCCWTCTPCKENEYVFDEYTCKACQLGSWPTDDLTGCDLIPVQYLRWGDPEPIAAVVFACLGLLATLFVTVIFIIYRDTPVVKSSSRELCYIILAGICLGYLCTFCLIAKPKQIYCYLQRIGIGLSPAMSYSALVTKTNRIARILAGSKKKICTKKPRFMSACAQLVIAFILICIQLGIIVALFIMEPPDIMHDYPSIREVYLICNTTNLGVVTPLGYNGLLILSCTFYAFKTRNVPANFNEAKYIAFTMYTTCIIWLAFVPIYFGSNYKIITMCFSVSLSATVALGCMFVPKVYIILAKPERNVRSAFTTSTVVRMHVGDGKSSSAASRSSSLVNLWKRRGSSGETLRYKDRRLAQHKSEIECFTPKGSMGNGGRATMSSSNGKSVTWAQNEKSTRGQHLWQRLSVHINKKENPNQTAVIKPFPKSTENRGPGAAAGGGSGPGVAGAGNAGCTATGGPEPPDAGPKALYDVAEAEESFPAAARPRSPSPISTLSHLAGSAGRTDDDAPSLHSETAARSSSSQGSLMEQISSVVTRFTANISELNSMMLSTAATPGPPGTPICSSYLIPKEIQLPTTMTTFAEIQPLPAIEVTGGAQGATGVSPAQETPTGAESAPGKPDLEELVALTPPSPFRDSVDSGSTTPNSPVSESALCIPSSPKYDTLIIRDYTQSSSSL
Sequence of Kappa-type opioid receptor (P41145 whole entry): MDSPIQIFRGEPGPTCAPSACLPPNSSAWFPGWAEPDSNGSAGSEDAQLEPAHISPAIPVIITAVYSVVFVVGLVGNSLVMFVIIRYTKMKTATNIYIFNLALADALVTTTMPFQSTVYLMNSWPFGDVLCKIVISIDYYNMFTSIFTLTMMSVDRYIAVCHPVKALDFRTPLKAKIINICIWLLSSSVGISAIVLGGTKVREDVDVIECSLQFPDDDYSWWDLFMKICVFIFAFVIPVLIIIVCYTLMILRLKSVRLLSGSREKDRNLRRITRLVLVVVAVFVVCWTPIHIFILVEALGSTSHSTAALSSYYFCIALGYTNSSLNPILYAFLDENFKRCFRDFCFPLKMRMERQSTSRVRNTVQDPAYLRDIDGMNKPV
Sequence of Histamine H2 receptor (P25021 whole entry): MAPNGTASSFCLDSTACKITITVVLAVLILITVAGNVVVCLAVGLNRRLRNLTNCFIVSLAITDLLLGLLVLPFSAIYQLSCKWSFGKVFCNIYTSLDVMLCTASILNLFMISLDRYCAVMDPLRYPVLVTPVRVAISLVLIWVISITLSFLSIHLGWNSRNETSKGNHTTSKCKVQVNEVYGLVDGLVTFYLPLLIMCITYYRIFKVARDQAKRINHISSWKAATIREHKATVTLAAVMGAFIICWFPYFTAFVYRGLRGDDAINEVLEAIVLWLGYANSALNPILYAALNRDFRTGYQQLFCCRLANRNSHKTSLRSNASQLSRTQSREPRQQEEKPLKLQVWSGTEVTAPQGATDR
Sequence of Beta-2 adrenergic receptor (P07550 whole entry): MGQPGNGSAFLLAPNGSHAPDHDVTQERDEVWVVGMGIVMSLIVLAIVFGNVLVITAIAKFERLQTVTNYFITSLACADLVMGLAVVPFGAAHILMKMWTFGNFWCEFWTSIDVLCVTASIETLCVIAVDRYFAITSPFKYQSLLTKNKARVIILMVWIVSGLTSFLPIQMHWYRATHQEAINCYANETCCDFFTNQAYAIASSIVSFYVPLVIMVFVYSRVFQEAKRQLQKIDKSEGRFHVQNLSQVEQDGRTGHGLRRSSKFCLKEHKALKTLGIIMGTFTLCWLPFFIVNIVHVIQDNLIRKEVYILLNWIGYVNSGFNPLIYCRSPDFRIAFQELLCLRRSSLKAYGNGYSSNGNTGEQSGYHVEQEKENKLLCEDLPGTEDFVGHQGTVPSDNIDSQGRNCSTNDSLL
Sequence of Metabotropic glutamate receptor 6 (O15303 whole entry): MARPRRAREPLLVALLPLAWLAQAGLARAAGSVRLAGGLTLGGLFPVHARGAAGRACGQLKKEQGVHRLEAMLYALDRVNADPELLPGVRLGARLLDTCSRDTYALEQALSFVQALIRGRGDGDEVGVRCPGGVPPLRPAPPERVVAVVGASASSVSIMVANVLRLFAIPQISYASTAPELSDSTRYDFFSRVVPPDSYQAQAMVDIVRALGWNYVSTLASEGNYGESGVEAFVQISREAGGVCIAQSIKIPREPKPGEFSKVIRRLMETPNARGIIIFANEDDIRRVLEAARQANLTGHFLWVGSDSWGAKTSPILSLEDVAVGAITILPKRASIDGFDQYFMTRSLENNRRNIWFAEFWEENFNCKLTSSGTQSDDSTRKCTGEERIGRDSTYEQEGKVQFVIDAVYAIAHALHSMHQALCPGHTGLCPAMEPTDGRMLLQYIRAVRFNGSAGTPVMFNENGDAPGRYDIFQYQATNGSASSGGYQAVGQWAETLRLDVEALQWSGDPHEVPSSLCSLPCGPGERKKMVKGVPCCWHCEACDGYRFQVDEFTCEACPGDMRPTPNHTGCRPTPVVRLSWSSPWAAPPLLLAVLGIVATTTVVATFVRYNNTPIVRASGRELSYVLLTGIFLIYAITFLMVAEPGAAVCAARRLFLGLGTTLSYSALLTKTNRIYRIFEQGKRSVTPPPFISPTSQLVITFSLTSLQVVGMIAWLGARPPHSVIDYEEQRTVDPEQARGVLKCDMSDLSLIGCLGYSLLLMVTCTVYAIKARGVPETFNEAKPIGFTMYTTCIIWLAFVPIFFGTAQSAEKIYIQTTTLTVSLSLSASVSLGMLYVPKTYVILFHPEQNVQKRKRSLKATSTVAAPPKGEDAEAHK
Sequence of Histamine H4 receptor (Q9H3N8 whole entry): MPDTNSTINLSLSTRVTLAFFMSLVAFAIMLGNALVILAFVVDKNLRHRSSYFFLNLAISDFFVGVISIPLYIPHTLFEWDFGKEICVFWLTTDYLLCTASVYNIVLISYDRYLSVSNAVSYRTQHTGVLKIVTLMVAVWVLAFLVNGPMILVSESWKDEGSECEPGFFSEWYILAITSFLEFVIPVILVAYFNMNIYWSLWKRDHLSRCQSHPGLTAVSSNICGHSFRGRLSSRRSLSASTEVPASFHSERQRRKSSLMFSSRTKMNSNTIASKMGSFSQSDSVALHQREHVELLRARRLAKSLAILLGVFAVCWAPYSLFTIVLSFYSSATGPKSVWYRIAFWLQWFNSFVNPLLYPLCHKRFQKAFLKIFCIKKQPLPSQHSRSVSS
Sequence of Beta-1 adrenergic receptor (P08588 whole entry): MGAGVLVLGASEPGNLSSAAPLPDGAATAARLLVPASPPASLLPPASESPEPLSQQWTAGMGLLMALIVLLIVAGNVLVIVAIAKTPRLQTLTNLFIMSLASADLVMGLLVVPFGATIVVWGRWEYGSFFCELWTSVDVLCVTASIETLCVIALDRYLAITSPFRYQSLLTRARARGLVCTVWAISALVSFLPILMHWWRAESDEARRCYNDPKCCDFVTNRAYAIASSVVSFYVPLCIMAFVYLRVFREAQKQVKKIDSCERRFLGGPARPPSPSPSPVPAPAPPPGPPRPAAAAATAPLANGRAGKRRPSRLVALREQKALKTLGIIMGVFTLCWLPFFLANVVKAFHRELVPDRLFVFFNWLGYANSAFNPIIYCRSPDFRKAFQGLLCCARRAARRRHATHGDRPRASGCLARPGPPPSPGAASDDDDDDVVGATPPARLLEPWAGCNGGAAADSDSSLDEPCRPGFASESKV
Sequence of 5-hydroxytryptamine receptor 1A (P08908 whole entry): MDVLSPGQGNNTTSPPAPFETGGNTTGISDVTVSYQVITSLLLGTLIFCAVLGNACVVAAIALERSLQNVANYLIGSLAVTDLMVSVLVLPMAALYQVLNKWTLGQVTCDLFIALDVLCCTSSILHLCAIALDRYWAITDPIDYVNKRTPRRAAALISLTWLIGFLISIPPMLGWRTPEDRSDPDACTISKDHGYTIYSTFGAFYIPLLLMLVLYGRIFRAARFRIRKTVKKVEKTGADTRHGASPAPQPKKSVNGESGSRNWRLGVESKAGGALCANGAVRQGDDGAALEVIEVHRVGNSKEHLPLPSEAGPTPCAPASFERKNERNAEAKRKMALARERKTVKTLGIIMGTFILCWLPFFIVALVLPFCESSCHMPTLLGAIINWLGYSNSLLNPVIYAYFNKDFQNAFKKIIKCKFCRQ
Sequence of 5-hydroxytryptamine receptor 1B (P28222 whole entry): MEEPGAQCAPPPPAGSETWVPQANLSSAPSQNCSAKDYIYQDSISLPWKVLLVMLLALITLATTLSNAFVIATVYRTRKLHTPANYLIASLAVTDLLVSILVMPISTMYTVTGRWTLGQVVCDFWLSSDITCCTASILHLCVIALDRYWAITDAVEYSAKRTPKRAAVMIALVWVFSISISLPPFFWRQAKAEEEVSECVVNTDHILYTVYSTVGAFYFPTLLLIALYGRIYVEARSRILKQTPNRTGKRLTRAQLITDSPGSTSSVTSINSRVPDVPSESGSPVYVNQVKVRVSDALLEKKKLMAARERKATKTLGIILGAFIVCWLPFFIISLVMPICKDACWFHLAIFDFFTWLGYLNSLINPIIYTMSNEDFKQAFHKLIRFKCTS

N#Cc1cc(F)cc(C#Cc2csc(C[18F])n2)c1
Stable: Stability [4] | Stability [6] | Stability [11]
33.9%: Drug uptake [2]
98.6%: remaining at 3 h, 50 uCi [5]
450%: Drug uptake [7]
> 98%: remaining at 2 uCi [1]
500%: Drug uptake [3] | Drug uptake [9]
98.2%: remaining at 1.5 h, 100 uCi [10]
200%: Drug uptake [8] | Drug uptake [12]

N#Cc1cccc(C#Cc2csc(CF)n2)c1
0.06 nM: IC50 [13]

N#Cc1cc(F)cc(C#Cc2csc(CF)n2)c1
0.036 nM: IC50 [13]
> 10 µM: Ki [14] | Ki [15] | Ki [16] | Ki [17] | Ki [18] | Ki [19] | Ki [20] | Ki [21] | Ki [22] | Ki [23] | Ki [24] | Ki [25] | Ki [26] | Ki [27] | Ki [28] | Ki [29] | Ki [30] | Ki [31] | Ki [32] | Ki [33] | Ki [34] | Ki [35] | Ki [36] | Ki [37] | Ki [38] | Ki [39] | Ki [40] | Ki [41] | Ki [42] | Ki [43] | Ki [44] | Ki [45] | Ki [46] | Ki [47] | Ki [48] | Ki [49] | Ki [50] | Ki [51] | Ki [52] | Ki [53] | Ki [54] | Ki [55] | Ki [56] | Ki [57] | Ki [58]
2.18: logD [59]

Source: ChEMBL document CHEMBL1145430, “Synthesis and simple 18F-labeling of 3-fluoro-5-(2-(2-(fluoromethyl)thiazol-4-yl)ethynyl)benzonitrile as a high affinity radioligand for imaging monkey brain metabotropic glutamate subtype-5 receptors with positron emission tomography” (J Med Chem, 2007)
